# Experimental data as given in PubChem BioAssay AID488898 (Broad Institute, 2010).
# Results filed as inconclusive are left out. Active and inactive are the calls of the source.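 Rule for the calls: active = fitted half-maximal caspase rise reached at or below ten times the top valid dose; inconclusive = flat fit between 30 and 70 percent, or poor fit; inactive = the rest.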
# Tested on: Bax/Bak-/- MEF caspase activation, CaspaseGlo luminescence, 3 h
# Experiment: caspase activation in Bax/Bak null MEFs, dose response, counter-screen for Bcl2-A1 inhibitor project, cell-based, mouse embryonic fibroblasts, dry powder (AID 488898)
# Details: not given
# Outline: (§1)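 Material – Bax/Bak-null mouse embryonic fibroblasts · Input – 2500 cells/well · Doses – compound added to cells by pin transfer · Times – 3 h compound exposure (37 °C), then 1 h RT detection · Technique – Caspase-Glo luminescence for caspase activity · Read-out basis – caspase activation, flagging off-target or general toxicity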
row,SMILES,AC50 [µM]
1,Cc1cccc(NC(=O)/C(C#N)=C/c2cn(CC(=O)NCc3ccco3)c3ccccc23)c1,4.78
2,COc1ccc(N(C(=O)CCl)C(C(=O)NCCc2ccccc2)c2cccs2)cc1Cl (centres undefined),24.9
3,Cc1cc(C(=O)CCl)c(C)n1CCc1ccc(Cl)cc1,13.3

# Tested on: not listed separately
# Experiment: as above
# Details: Bax/Bak-/- MEF caspase activation, CaspaseGlo luminescence, 3 h; at 135 µM (top of the series)
# Outline: as §1
row,SMILES,caspase activation
1,CC(=O)N[C@H]1[C@H](O[C@H]2CC[C@@]3(C)C(CC[C@]4(C)C3CC=C3[C@@H]5CC(C)(C)CC[C@]5(C(=O)OC5OCC(O)C(O)C5O)C(O)C[C@]34C)C2(C)C)O[C@H](COC2OCC(O)C(OC3OCC(O)C(O)C3O)C2O)[C@@H](O[C@@H]2O[C@@H](C)[C@H](O)[C@@H](O)[C@H]2O[C@@H]2O[C@@H](C)[C@H](O)[C@@H](O)[C@H]2O)[C@@H]1O (some centres undefined),-0.158% (inactive)

# Same assay, conditions: Bax/Bak-/- MEF caspase activation, CaspaseGlo luminescence, 3 h; at 150 µM (top of the series)
row,SMILES,caspase activation
1,Cc1ccc(CS(=O)(=O)c2ncc(Cl)c(C(=O)Nc3nnc(C(C)C)s3)n2)cc1,-0.479% (inactive)
2,O=C(Oc1cccc(/C=N/Nc2nc(Nc3ccccc3)nc(N3CCOCC3)n2)c1)c1ccco1,0.146% (inactive)
3,COc1cc(/C=C(/C#N)c2nc3ccccc3[nH]2)ccc1OCC(=O)Nc1ccccc1C(C)C,1.27% (inactive)
4,COc1cccc(C(=O)C(C#N)=C(SC)SC)c1,0.208% (inactive)
5,C/C1=C/C(=O)O[C@@H]2C[C@@H](CC[C@H](C)/C=C\CC1)O[C@@](O)(C1CSC(=O)N1)C2 (some centres undefined),1.16% (inactive)
6,CC(=O)OC(C)(C)/C=C/C(=O)[C@](C)(O)C1[C@H](O)C[C@@]2(C)C3CC=C4C(C[C@H](O)C(=O)C4(C)C)[C@]3(C)C(=O)C[C@]12C (some centres undefined),0.556% (inactive)
7,Nc1nc(F)nc2c1ncn2[C@@H]1O[C@H](CO)[C@@H](O)[C@H]1O,-0.0553% (inactive)
8,CCOC(=O)CSC1=N/C(=C/c2ccc(-n3cncn3)cc2)C(=O)N1C(C)=O,-0.0192% (inactive)
9,Cc1c(CCOC(=O)c2ccc(N3CCOCC3)c([N+](=O)[O-])c2)sc[n+]1CC#N,0.688% (inactive)
10,Cc1ccc(Sc2c([N+](=O)[O-])c(=O)n(C)c3ccccc23)cc1,1% (inactive)
11,CCc1nnc(NC(=O)c2nc(S(=O)(=O)Cc3ccccc3)ncc2Cl)s1,-0.106% (inactive)
12,Cn1c(=NC(=O)CCl)sc2ccccc21,0.685% (inactive)
13,Cc1cccc(CS(=O)(=O)c2ncc(Cl)c(C(=O)Nc3nnc(C(C)C)s3)n2)c1,-0.163% (inactive)
14,C=C1[C@@H](C)[C@H]2[C@H](Cc3ccccc3)NC(=O)[C@]23[C@H](OC(C)=O)/C=C/[C@](C)(O)C(=O)[C@@H](C)C/C=C/[C@H]3[C@@H]1O,0.127% (inactive)
15,CCc1cc2c(=O)c(-c3cnn(-c4ccccc4)c3)c(C)oc2cc1OCC(=O)Nc1cccc(C)c1,0.45% (inactive)
16,O=C(CCl)N=c1sccn1Cc1ccccc1Cl,0.854% (inactive)
17,Cc1c(C=O)c(C=O)c(C)n1Cc1ccccc1,1.17% (inactive)
18,CC(C)(C)n1nc(-c2ccc(Cl)cc2)c2c(N)ncnc21,2.79% (inactive)
19,CCSc1nnc(NC(=O)c2nc(S(=O)(=O)Cc3ccc(F)cc3)ncc2Cl)s1,-0.717% (inactive)
20,C=C1[C@@H](C)[C@H]2[C@H](Cc3ccccc3)NC(=O)[C@]23OC(=O)/C=C\[C@H](O)CCC[C@@H](C)C/C=C/[C@H]3[C@@H]1O,0.116% (inactive)
